Assay results: PMC10962649 (Journal of Food and Drug Analysis, 2024)
Marks after values point to notes of the source that are not given here.

Legend:
MDCKII-BCRP cells = test: MTT assay for cell viability, MDCKII-BCRP cells; format: cell-based, canine; conditions: 100 μM, MDCKII-BCRP cells (data not shown)
Method in brief: (§1)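 MDCKII cells (wild-type or BCRP-overexpressing, from the Netherlands Cancer Institute) were grown in DMEM with 10% FBS and 1% penicillin-streptomycin-glutamine at 37 °C under 5% CO₂. Viability after exposure to test agents was measured by MTT assay, following a cited method with minor modification.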

MRP2 [1] = target: MRP2 (Canis lupus familiaris, UniProt A0A8I3SCV5); test: MRP2 activity: intracellular accumulation of GSMF; format: cell-based; conditions: MDCKII-WT cells
BCRP = target: T1, BCRP (Homo sapiens, UniProt Q9UNQ0); conditions: concentrations of 12.5–100 μM; cited from earlier work
T1 sequence (Q9UNQ0 1-655): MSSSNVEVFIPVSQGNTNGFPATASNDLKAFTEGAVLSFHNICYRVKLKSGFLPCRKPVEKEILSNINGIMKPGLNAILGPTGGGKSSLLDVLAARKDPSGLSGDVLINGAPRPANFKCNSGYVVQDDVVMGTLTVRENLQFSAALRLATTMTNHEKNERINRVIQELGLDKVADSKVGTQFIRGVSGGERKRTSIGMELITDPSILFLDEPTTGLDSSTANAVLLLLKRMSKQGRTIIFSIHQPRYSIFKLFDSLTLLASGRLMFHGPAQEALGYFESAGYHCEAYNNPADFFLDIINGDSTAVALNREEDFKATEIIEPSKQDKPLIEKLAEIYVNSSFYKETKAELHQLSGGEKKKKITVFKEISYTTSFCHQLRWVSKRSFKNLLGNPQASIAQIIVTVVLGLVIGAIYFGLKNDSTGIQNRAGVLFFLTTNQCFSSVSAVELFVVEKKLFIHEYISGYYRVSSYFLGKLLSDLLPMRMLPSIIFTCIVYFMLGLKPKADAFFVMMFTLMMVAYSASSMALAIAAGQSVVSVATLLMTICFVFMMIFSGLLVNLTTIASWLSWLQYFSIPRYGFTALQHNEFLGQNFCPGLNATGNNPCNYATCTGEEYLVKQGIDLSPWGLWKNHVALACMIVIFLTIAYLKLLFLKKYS

MDCKII-WT cells = test: MTT assay for cell viability, MDCKII-WT cells; format: cell-based, canine; conditions: 150 μM, MDCKII-WT cells (data not shown)
Method in brief: as §1

MRP2 [2] = target: MRP2 (Homo sapiens, UniProt Q92887); format: cell-based; conditions: MDCKII-MRP2 cells, 100 μM spiked in blank serum, Fig. 3(C)
[3] = Mortality of rats observed during the pharmacokinetic study; format: in vivo, Sprague–Dawley rats; conditions: oral MTX 5.0 mg/kg alone or coadministered with MOC (three groups)
Method in brief: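 Male Sprague–Dawley rats (350–450 g) were fasted overnight with water allowed, and food was returned 3 h after dosing. They received oral MTX 5.0 mg/kg, given alone with water or 0.5 h after oral decoction at 2.0 or 4.0 g/kg. A fourth group got 2.0 g/kg thrice daily for 2 days before MTX. Deaths were noted over the 48-h sampling period.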

[4] = Pharmacokinetics of oral MTX in rats alone and coadministered with MOC; format: in vivo, Sprague–Dawley rats
Method in brief: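 Groups were dosed orally and in parallel: MTX 5.0 mg/kg with an equal volume of water (n = 6), or with decoction given 0.5 h earlier. Rats were fasted overnight. Tail-vein blood (0.5 mL) was drawn at 0.25–48 h, and serum MTX was measured by fluorescence polarization immunoassay using the kit calibration. AUC0-t was derived by noncompartmental analysis.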

[5] = 50 μM, MN/HK experiment, Fig. 3(B)

MRP2 (Canis lupus familiaris, UniProt A0A8I3SCV5), sequence (A0A8I3SCV5 1-1544): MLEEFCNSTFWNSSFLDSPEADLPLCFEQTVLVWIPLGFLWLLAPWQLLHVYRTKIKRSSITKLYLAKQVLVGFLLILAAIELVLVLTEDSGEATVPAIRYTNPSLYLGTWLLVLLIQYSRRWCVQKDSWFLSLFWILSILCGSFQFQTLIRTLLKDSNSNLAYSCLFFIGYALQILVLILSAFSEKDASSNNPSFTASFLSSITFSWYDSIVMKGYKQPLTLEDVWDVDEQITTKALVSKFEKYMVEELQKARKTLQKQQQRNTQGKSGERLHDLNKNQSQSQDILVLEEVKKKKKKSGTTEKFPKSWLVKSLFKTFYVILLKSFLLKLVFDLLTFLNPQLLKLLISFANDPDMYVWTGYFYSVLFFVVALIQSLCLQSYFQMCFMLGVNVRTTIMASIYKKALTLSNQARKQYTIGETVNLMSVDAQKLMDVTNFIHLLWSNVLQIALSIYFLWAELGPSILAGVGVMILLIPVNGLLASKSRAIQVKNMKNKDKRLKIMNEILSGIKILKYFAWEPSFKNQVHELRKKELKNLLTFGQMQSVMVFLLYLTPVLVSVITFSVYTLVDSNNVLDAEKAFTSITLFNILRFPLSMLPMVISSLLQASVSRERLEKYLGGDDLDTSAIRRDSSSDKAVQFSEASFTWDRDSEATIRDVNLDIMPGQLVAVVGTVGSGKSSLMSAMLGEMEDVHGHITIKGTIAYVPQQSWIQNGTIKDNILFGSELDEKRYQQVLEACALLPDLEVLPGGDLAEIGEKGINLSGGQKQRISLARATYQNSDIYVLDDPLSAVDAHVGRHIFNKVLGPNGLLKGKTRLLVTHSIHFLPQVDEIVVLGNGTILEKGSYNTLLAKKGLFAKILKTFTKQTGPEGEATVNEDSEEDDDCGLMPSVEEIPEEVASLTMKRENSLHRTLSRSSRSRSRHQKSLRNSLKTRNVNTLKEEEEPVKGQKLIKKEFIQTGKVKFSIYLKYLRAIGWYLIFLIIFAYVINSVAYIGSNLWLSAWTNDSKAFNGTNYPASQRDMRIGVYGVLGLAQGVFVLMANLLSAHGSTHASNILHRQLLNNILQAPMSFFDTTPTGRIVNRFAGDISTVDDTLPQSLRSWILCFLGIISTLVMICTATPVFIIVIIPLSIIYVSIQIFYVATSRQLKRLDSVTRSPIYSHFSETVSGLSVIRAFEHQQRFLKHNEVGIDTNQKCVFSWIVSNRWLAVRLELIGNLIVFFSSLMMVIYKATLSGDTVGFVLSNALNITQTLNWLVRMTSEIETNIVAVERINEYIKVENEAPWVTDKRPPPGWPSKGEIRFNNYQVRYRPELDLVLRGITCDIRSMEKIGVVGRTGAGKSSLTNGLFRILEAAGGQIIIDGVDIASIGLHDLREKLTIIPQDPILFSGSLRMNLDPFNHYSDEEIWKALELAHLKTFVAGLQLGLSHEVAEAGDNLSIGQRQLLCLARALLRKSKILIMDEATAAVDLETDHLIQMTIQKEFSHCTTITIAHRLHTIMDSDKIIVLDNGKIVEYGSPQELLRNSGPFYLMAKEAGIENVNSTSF
MRP2 (Homo sapiens, UniProt Q92887), sequence (Q92887 whole entry): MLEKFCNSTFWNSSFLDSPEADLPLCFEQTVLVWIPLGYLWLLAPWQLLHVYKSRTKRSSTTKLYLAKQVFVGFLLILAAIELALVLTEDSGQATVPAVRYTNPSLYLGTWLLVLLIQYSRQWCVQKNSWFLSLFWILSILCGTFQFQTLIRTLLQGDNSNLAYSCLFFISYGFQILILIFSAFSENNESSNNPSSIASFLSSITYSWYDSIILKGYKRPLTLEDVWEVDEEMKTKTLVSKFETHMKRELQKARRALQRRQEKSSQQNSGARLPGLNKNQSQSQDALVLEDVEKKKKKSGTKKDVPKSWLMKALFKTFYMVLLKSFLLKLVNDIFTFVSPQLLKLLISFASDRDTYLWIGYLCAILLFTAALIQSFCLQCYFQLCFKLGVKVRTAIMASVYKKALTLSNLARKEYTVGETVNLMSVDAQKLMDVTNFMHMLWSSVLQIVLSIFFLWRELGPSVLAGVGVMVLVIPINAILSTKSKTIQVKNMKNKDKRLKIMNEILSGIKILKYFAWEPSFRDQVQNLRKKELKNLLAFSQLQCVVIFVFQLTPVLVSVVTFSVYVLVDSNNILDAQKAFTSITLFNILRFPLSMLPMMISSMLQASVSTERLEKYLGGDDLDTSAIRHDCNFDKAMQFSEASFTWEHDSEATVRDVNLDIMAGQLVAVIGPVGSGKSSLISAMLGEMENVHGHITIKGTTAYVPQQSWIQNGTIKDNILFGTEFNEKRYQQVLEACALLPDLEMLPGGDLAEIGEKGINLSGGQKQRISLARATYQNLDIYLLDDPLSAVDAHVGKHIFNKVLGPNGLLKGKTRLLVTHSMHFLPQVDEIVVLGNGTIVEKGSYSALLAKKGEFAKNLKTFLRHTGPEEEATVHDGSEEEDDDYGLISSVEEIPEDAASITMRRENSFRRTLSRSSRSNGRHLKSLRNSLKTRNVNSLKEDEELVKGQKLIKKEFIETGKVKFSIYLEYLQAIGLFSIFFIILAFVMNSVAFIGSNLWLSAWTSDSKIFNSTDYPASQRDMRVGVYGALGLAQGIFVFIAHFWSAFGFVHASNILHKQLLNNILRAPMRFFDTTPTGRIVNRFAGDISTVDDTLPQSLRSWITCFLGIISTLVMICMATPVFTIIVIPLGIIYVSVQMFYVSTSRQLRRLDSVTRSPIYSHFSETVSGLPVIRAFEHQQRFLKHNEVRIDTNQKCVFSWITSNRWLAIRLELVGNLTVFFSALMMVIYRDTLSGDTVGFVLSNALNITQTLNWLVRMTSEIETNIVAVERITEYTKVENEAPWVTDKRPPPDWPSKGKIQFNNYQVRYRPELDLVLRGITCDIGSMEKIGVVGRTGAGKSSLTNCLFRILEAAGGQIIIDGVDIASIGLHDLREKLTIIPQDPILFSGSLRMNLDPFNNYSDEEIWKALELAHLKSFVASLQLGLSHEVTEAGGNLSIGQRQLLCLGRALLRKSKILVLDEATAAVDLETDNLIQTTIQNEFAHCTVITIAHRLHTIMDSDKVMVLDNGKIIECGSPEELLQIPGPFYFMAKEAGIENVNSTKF

SMILES | Effect on cell viability (MTT) (MDCKII-BCRP cells) | Increase of intracellular accumulation of GSMF (MRP2 [1]; [5]) [%] | Effect on BCRP (BCRP) | Effect on cell viability (MTT) (MDCKII-WT cells) | Increase of intracellular accumulation of GSMF (MRP2 [2]) [%] | Increase of intracellular accumulation of GSMF (MRP2 [1]; 50 μM, positive control in MOC experiment, Fig. 3(A)) [%] | Increase of intracellular accumulation of GSMF (MRP2 [1]; 25 μM, MN/HK experiment, Fig. 3(B)) [%] | Mortality of rats during the pharmacokinetic study [3] | AUC0-t of MTX ([4]; oral MTX 5.0 mg/kg + water (MTX alone), n = 6, mean ± S.E.) | AUC0-t of MTX ([4]; oral MTX 5.0 mg/kg, MOC 2.0 g/kg thrice daily for 2 days, 7th dose 0.5 h before MTX, n = 5, mean ± S.E.) [μmol·min·mL^−^1] | AUC0-t of MTX ([4]; oral MTX 5.0 mg/kg, single dose MOC 2.0 g/kg 0.5 h before MTX, n = 6, mean ± S.E.) [μmol·min·mL^−^1] | AUC0-t of MTX ([4]; oral MTX 5.0 mg/kg, single dose MOC 4.0 g/kg 0.5 h before MTX, n = 6, mean ± S.E.) [μmol·min·mL^−^1]
C=CCc1ccc(O)c(-c2cc(CC=C)ccc2O)c1 [MN, magnolol] | no toxic effects | 137 | significantly inhibited | no toxic effects |  |  |  |  |  |  |  | 
CN(C)C(=O)CCSC(SCCC(=O)O)c1cccc(/C=C/c2ccc3ccc(Cl)cc3n2)c1 (centres unmarked) [MK 571, reference compound] |  | 331 |  |  | 72 | 203 |  |  |  |  |  | 
C=CCc1ccc(O)c(-c2ccc(O)c(CC=C)c2)c1 [HK, honokiol] | no toxic effects | 75 | significantly inhibited | no toxic effects |  |  | 34 |  |  |  |  | 
CN(Cc1cnc2nc(N)nc(N)c2n1)c1ccc(C(=O)N[C@@H](CCC(=O)O)C(=O)O)cc1 [MTX, Methotrexate] |  |  |  |  |  |  |  | all survived very well | 44.6 ± 5.0^a μmol·min·mL^−^1 | 250.2 ± 31.2 | 201.5 ± 39.2 | 206.8 ± 35.9
